Screening results from PubChem.
Hits are enriched below; roughly 1.6% of the tested compounds scored in any of these assays.
HNF4A DNA FP: change in binding of human HNF4 alpha to DNA; P41235; HNF4a-FITC DNA binding, fluorescence polarization, 1 h; actives 0.3% (n = 360,000); activity change, % at 10 µM; in the data active means activity change above about 30%, passing the limit was not always enough
CSN deneddyl inh: CSN deneddylation inhibition. Purified CSN, SCF-Nedd8-OG deneddylation, fluorescence polarization. inhibition, % at 12.5 µM. actives 0.38% (n = 360,000);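 active means pattern-corrected inhibition above about 35%, with an unprinted fluorescence ratio check between 0.5 and 1.5, limit read from the data, passing the limit was not always enough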
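Detection – fluorescence polarization · System – HEK293T-derived human Csn5 enzyme · Controls – substrate-only high control, full reaction low control · Timing – 90 min, room temperature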
TPT1 inh: blocks Candida albicans tRNA 2'-phosphotransferase; actives 0.81% (n = 300,000); AID 1962; inhibition, % at 5 µM; recombinant caTPT1, FP RNA substrate dephosphorylation;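 active means inhibition above the mean of all tested compounds plus 3 SD, set per screening campaign, cut at about 24% in these data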
Rpn11 inh: Rpn11 (human) deubiquitinase inhibition; O00487; actives 0.59% (n = 360,000); calls only at 20 µM; human 26S proteasome, Ub4-pepOG fluorescence polarization; 20S core pre-blocked with epoxomicin;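 active means inhibition at 20 µM, scaled to each plate's controls, above about 33%, limit read from the data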
PKA-R2B act: activators of human PKA-R2B complex. PKA-R2B holoenzyme dissociation, Cy5-IP20 fluorescence polarization; R2B truncated from residue 108, S112A mutant; 0% DMSO only, 100% 113 µM cGMP. P22694+P31323. activation, % at 11.4 µM. actives 0.079% (n = 340,000). AID 504700;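 active means activation above a cutoff set at the mean over all compounds plus 3 SD, cut at about 18% in these data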;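 further: higher means more holoenzyme dissociation and a rise in polarization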
PKA-R1A act: activates the PKA-R1A holoenzyme complex | actives 0.083% (n = 340,000) | AID 504707 | PKA-R1A dissociation, Cy5-IP20 fluorescence polarization; scaled: DMSO 0%, 113 µM cGMP 100% | activation, % at 11.4 µM | P00514+P68181;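 active means percent activation above the mean of all tested compounds plus 3 SD, cut at about 19% in these data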;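 further: higher means more PKAc released from R1A so a rise in polarization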
TPT1 inh confirm: TPT1 (C. albicans) inhibition, confirmation; shares compounds with TPT1 inh; recombinant caTPT1, fluorescence polarization, RNase T1 coupled; inhibition, % at 5 µM; actives 74% (n = 2,400); AID 2149;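 active means inhibition above the primary screen limit, the mean inhibition of all tested compounds plus 3 SD, cut at about 25% in these data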
RNase T1 inh: RNase T1 inhibition in TPT1 counter-screen; actives 83% (n = 2,400); inhibition, % at 5 µM; RNase T1 cleavage, fluorescence polarization, 1536-well; shares compounds with TPT1 inh;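 active means inhibition above the solvent-only control well mean plus 3 SD, limit set per screening run, cut at about 23% in these data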;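 further: inhibitors block cleavage so intact labeled substrate keeps polarization high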
Rpn11 inh conf: confirmation of human proteasome Rpn11 inhibitors. shares compounds with Rpn11 inh. purified human 26S proteasome, Ub4-pepOG fluorescence polarization; proteasome pretreated with epoxomicin. inhibition, % at 20 µM. actives 29% (n = 1,900). AID 602318
MMP-2 counter: blocks human MMP-2, flagging nonselective RPN11 hits; actives 4% (n = 1,900); inhibition, % at 20 µM; recombinant MMP-2, FRET peptide cleavage fluorescence; shares compounds with Rpn11 inh; AID 602330;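 further: human MMP-2 activated beforehand with APMA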
Thrombin inh: thrombin (bovine) inhibition counter-screen; AID 602333; bovine thrombin cleavage of Ub4-pepOG, fluorescence polarization; shares compounds with Rpn11 inh; actives 13% (n = 1,900); inhibition, % at 20 µM;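 active means mean inhibition at least 40% at 20 µM, or signal 3 deviations below plate average, so some actives read negative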
Target sequence (P00735 whole entry, looked up): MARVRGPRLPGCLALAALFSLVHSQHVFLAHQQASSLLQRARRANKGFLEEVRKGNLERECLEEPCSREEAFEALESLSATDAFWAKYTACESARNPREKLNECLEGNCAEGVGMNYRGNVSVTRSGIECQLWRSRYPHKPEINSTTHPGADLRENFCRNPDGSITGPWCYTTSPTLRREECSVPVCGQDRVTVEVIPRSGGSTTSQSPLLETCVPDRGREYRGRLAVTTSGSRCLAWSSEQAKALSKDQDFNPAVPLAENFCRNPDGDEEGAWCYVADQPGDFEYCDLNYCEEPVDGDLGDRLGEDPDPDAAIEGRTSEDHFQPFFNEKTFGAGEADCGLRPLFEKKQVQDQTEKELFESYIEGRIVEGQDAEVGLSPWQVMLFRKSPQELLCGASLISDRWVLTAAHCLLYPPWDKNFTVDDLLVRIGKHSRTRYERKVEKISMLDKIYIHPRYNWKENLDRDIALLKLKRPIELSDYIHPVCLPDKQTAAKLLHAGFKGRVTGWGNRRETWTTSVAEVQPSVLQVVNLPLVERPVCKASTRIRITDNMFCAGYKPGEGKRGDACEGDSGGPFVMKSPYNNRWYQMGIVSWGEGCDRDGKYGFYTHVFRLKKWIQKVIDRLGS
A number is an active result; – = inactive; · = no result shown; + = active, no number. Unless noted, no stated cut-off is given here; in the data, active means inhibition above about 40%; inactive means the rest.

SMILES | HNF4A DNA FP | CSN deneddyl inh | TPT1 inh | Rpn11 inh | PKA-R2B act | PKA-R1A act | TPT1 inh confirm | RNase T1 inh | Rpn11 inh conf | MMP-2 counter | Thrombin inh
CC(C)N1CCc2c(sc(NC(=O)c3cc(-c4cccs4)nc4ccccc34)c2C(N)=O)C1 | – | 107 | 44 | + | – | – | – | 22 | 128 | – | 56
CN(Cc1ccccc1)C(=O)c1cnc(Cc2c[nH]c3ccccc23)c(I)c1 | – | – | · | – | · | · | · | · | · | · | ·
Cc1c(C(=O)O)cccc1-n1c(C)cc(/C=N/Nc2ccc([N+](=O)[O-])cn2)c1C | – | – | 28 | + | – | – | 47 | 57 | – | – | –
O=C(Cc1ccccc1[N+](=O)[O-])NCc1ccccc1Cl | – | – | – | – | – | – | · | · | · | · | ·
CN1CCc2nc(NC(=O)c3cccc(OC(F)F)c3)sc2C1 | 49 | – | 60 | + | – | – | 26 | 33 | – | – | –
FC(F)(F)c1cc(CCN2C(=S)NC[C@@H]2CC2CCCCC2)cc(C(F)(F)F)c1 | – | – | – | – | – | – | · | · | · | · | ·
COc1cc(/C=C2/C(=O)N(c3cccc(Br)c3)N=C2C)cc(OC)c1O | – | – | 70 | + | – | – | 86 | 91 | 80 | – | 60
CSc1nc2nccc(-c3ccc(Oc4ccccc4)cc3)n2n1 | – | – | – | – | – | – | · | · | · | · | ·
COc1ccc2c(/C=C/c3cc[n+](C)cc3)c[nH]c2c1 | 36 | – | 43 | + | – | – | 47 | 59 | 68 | – | 72
CCCCC(=O)Nc1ccc(Cl)cn1 | – | – | – | – | – | – | · | · | · | · | ·
COCCn1c(SCc2nc3sc(C(=O)OC)c(C)c3c(=O)[nH]2)nc2ccccc21 | – | – | 26 | + | – | – | – | 33 | – | – | –
C(=N\NC1=Nc2cccc3cccc1c23)/c1cccnc1 | 40 | – | 26 | + | – | – | 41 | 56 | 40 | – | –
CCN1C(=O)/C(=C2/Sc3ccccc3N2CC)SC1=S | – | – | – | · | – | – | · | · | · | · | ·
COc1cc(C(=O)NC2CCCc3ccccc32)ccc1OCC(=O)Nc1ccc(F)cc1 (stereo unspecified) | – | – | – | – | – | – | · | · | · | · | ·
COc1ccc(NC(=S)N2CCN(C(=O)c3ccco3)CC2)cc1OC | – | – | · | – | – | – | · | · | · | · | ·
CC[n+]1c(/C=C/Nc2ccccc2)oc2ccc(OC)cc21 | – | – | 86 | + | – | – | 95 | 101 | 45 | – | –
O=C(CCc1ccccc1)NC(c1cccs1)c1cc(Cl)c2cccnc2c1O (stereo unspecified) | – | – | · | – | – | – | · | · | · | · | ·
CN(C)S(=O)(=O)c1cccc(-c2nn(-c3ccccc3)cc2/C=C2\SC(=S)NC2=O)c1 | 59 | – | 75 | + | – | – | – | 33 | – | – | –
COC(=O)C1=C(COc2ccc(C=O)cc2OC)NC(=O)NC1c1cc(C)ccc1C (stereo unspecified) | – | – | – | – | – | – | · | · | · | · | ·
CCCSc1nnc(NC(=O)c2sc3nc(-c4cccs4)ccc3c2N)s1 | – | – | 66 | + | – | – | – | 28 | 61 | – | –
CCOC(=O)c1c(NC(=O)c2ccco2)n(C2CCCCC2)c2nc3ccccc3nc12 | – | – | 31 | + | – | – | 28 | 39 | – | – | –
N=C1/C(=C/c2ccc(-c3cccc(C(=O)O)c3)o2)C(=O)N=C2SC=C(c3ccccc3)N12 | – | 77 | 74 | + | – | – | 84 | 92 | 152 | – | 51
CCCN1C2CCCC1CC(NC(=O)c1cccc([N+](=O)[O-])c1)C2 (stereo unspecified) | – | – | – | – | – | – | · | · | · | · | ·
NC(=O)c1ccc(NC(=O)COC(=O)/C=C/c2cn(-c3ccccc3)nc2-c2cccnc2)cc1 | – | – | 47 | + | – | – | 52 | 66 | – | – | –
COC(=O)c1ccc(N2NC(=O)/C(=C/c3cc(OC)c(O)c(OC)c3)C2=O)cc1 | – | – | 103 | + | – | – | 99 | 121 | 62 | – | –
SMILES | HNF4A DNA FP | CSN deneddyl inh | TPT1 inh | Rpn11 inh | PKA-R2B act | PKA-R1A act | TPT1 inh confirm | RNase T1 inh | Rpn11 inh conf | MMP-2 counter | Thrombin inh
Cc1cc(NC(=O)C(C)Sc2nc(-c3cccs3)nc3ccccc23)no1 (stereo unspecified) | – | – | · | – | – | – | · | · | · | · | ·
CCCCCC/C(C)=C1/SC(=S)NC1=O | – | – | 51 | + | – | – | – | – | – | – | –
Cc1ccc2nc(Nc3nc(-c4ccccc4)cc(=O)[nH]3)nc(C)c2c1 | – | – | – | – | – | – | · | · | · | · | ·
CCOC(=O)c1c(C)[nH]c(O)c1C=Nc1ccc(C(F)(F)F)cc1 | – | – | 36 | + | – | – | 30 | 40 | – | – | –
CCN(CC)c1ccc(C=Nc2ccccc2)c(O)c1 | – | – | – | – | – | – | · | · | · | · | ·
COC(=O)c1sc2nc(CSc3ccc(Br)cc3)[nH]c(=O)c2c1C | – | – | 35 | + | – | – | 26 | 36 | 50 | – | –
O=Cc1ccc(OCc2ccc3ccccc3c2)cc1 | – | – | – | – | – | – | · | · | · | · | ·
CC1(C(=O)NS(=O)(=O)C2CC2)CCN(C(=O)COc2ccc(Cl)cc2Cl)C1 (stereo unspecified) | – | – | · | – | · | · | · | · | · | · | ·
COc1ccc(C2=NN(c3nc(-c4ccccc4)c(CC(=O)O)s3)C(c3ccco3)C2)cc1 (stereo unspecified) | – | 43 | 60 | + | – | – | 37 | 49 | – | – | –
O=C(O)COc1ccccc1C=NNc1ccc([N+](=O)[O-])cc1S(=O)(=O)Nc1ccc(Cl)cc1 | – | – | · | – | – | – | · | · | · | · | ·
O=C(N/N=C/c1c(O)ccc2ccccc12)c1[nH]ncc1Br | – | – | 32 | + | – | – | 64 | 63 | 67 | – | –
N#C/C(=C\c1ccc(-c2ccc(C(=O)O)cc2)o1)C(=O)Nc1ccc(F)cc1 | – | – | 32.6 | – | – | – | 47.7 | 61.4 | · | · | ·
